SUMO Mot1 rescue: yeast Mot1-301 growth rescue at high temperature, primary screen, SUMOylation pathway inhibitor project, S. cerevisiae, ATP luminescence, 38.5C. S. cerevisiae Mot1-301 growth rescue; percent above DMSO median, 100 means doubled. growth rescue, % at 18.8 µM. hit rate 1% among 320,000. AID 2716, 2010;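 active means every valid replicate shows activation above 250% relative to neutral control wells; inactive means the rest, any valid replicate at or below 250%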;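 further: OY570 slx delta 5 strain wells were the positive control but not used for scaling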
IMP-1 inh: IMP-1 metallo-beta-lactamase inhibitors, primary screen, biochemical, epi-absorbance readout, Pseudomonas aeruginosa enzyme; purified IMP-1, nitrocefin hydrolysis, epi-absorbance fluorescence; inhibition, % at 5.6 µM; hit rate 0.45% among 290,000; metallo-beta-lactamase IMP-1 (Pseudomonas aeruginosa);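 active means inhibition above the mean plus 3 SD of all compounds in the same screening run, cut at about 4.5% in these data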;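 further: 0% = IMP-1 with DMSO and 100% = DMSO wells lacking enzyme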
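Assay system: purified recombinant IMP-1 beta-lactamase. Input: IMP-1 0.2 nM before substrate addition. Buffer or medium: Zinc- and detergent-supplemented HEPES buffer, pH 7.1. Schedule: 25 °C, 15 min preincubation, 25 min reaction. Signal: Epi-absorbance fluorescence, 480 nm excitation, 530 nm emission. Evaluation: percent inhibition from optical density relative to buffer-blank wells.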
DNA FID counter: compounds displacing fluorescent DNA intercalator, primary screen, artefact control for HCV NS3 helicase inhibitor project, biochemical, FID fluorescence; inhibition, % at 7.9 µM; AID 1845, 2009; DNA fluorescent intercalator displacement; hit rate 0.17% among 290,000; in the data active means inhibition above about 37%;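 further: 0% = vehicle and 100% = reference compound; higher means more ethidium bromide displaced from hairpin DNA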
SUMO HTRF inh: inhibitors of in vitro SUMOylation cascade, primary screen, biochemical, HTRF, uHTS. SUMO-conjugating enzyme UBC9 (Homo sapiens), P63279. HTRF SUMOylation assay, SAE1/SAE2 + UBC9. inhibition, % at 35 µM. hit rate 0.36% among 290,000; in the data active means inhibition above about 50%, passing the limit was not always enough
Target sequence (P63279 whole entry, looked up): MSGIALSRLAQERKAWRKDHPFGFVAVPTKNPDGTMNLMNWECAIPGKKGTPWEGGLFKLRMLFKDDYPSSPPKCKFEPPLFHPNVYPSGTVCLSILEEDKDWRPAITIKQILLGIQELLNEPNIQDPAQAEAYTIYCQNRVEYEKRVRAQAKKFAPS
VIM-2 inh: VIM-2 metallo-beta-lactamase inhibitors, primary screen, biochemical, epi-absorbance readout, Pseudomonas aeruginosa enzyme; purified VIM-2, nitrocefin hydrolysis, epi-absorbance fluorescence; inhibition, % at 5.6 µM; hit rate 0.89% among 290,000; AID 1527, 2009;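 active means inhibition above the mean of all tested compounds plus 3 SD, cutoff set per screening run, cut at about 7.5% in these data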;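 further: red hydrolysis product quenches plate fluorescence so inhibitors raise well fluorescence; 0% = enzyme with DMSO and 100% = DMSO without enzyme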
NALP1 yeast inh: NALP1 inflammasome inhibitors in reconstituted yeast, colorimetric, S. cerevisiae, triplicate retest; S. cerevisiae NALP1/ASC/caspase-1 growth, X-gal OD620, 72 h; inhibition, % at 10 µM; hit rate 0.61% among 280,000; AID 2071, 2009; in the data active means inhibition mostly above about 24%, no sharp cut-off; inactive means mostly below about 32%
Yeast Mot1 SUMO: growth restoration of Mot1-301 yeast on galactose, dose response, SUMO pathway inhibitor project, whole organism, S. cerevisiae, ATP luminescence, cherry-picked samples; shares compounds with SUMO Mot1 rescue; S. cerevisiae Mot1-301 galactose growth, 24 h; -100 = growth of slx-deleted rescue strain; growth activity, percent, % at 42 µM; 2,300 tested, under 10 active; AID 493004, 2010;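 active means Signal drops as the depositor expects, and the fitted half-maximal dose is no more than ten times the top valid tested dose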;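 further: more negative values mean stronger growth rescue toward the control strain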
Active calls of the source: *; ! = not active in a repeat. Shown are actives, neighbours in structure and some others; about 2.9% of the full set was active somewhere.

For COc1ccc(N2C(=O)CC(N3CCC(c4nc5ccccc5[nH]4)CC3)C2=O)cc1 (centres undefined) the results were SUMO Mot1 rescue -30, IMP-1 inh -1, DNA FID counter -10, SUMO HTRF inh 21, VIM-2 inh -4 and NALP1 yeast inh 11.
O=C(O)c1ccc(COc2c(F)c(F)cc(F)c2F)cc1 was read as SUMO Mot1 rescue active, IMP-1 inh -5, DNA FID counter -2, SUMO HTRF inh 6, VIM-2 inh 1, NALP1 yeast inh 7 and Yeast Mot1 SUMO 0.
`CCC(C)[C@H](NC(=O)Nc1ccc(S(N)(=O)=O)cc1)C(=O)OC` (some centres undefined) gave SUMO Mot1 rescue 743*, IMP-1 inh -2, DNA FID counter -1, SUMO HTRF inh 15, VIM-2 inh -2 and Yeast Mot1 SUMO 0.
Screening O=C(c1ccc(CS(=O)(=O)c2ccccc2)o1)N1CCOCC1 returned SUMO Mot1 rescue 372*, IMP-1 inh -4, DNA FID counter -5, SUMO HTRF inh 18, VIM-2 inh -2, NALP1 yeast inh -1 and Yeast Mot1 SUMO 2.
COc1ccc(/C=N/NC(=O)c2c(C)nc3ccccn23)cc1[N+](=O)[O-] was read as SUMO Mot1 rescue 569*, IMP-1 inh -2, DNA FID counter -4, SUMO HTRF inh -6, VIM-2 inh -4, NALP1 yeast inh -4 and Yeast Mot1 SUMO 0.
`COc1cc(C(=O)NCC2CCCO2)ccc1OCc1ccccc1Cl` (centres undefined) gave SUMO Mot1 rescue 19, IMP-1 inh -2, DNA FID counter -33, SUMO HTRF inh 8, VIM-2 inh -2 and NALP1 yeast inh 17.
Screening COC(=O)c1c(NC(=O)c2ccoc2C)sc(C)c1C returned SUMO Mot1 rescue -11, IMP-1 inh -2, DNA FID counter -7, SUMO HTRF inh 12, VIM-2 inh -1 and NALP1 yeast inh 1.
Screening CC1CCN(S(=O)(=O)c2ccc(C(=O)N3CCOCC3)cc2)CC1 returned SUMO Mot1 rescue -6, IMP-1 inh -2, DNA FID counter -9, SUMO HTRF inh 1, VIM-2 inh -2 and NALP1 yeast inh 3.
`CCN(CC)C(=O)CN1C(=O)/C(=C/c2ccccc2)SC1=S` gave SUMO Mot1 rescue -13, IMP-1 inh -2, DNA FID counter -5, SUMO HTRF inh -16 and VIM-2 inh -1.
C#CCOCCOCCOCCNc1nc(N2CCOCC2)nc(N2CCN(C(=O)[C@H](Cc3ccc(O)cc3)n3cc([C@@H](N)CC(C)C)nn3)CC2)n1 was read as SUMO Mot1 rescue 12, IMP-1 inh -2, DNA FID counter 19, SUMO HTRF inh 16, VIM-2 inh 0 and NALP1 yeast inh -12.
`COc1ccc(C(=O)Nc2ccc(C3CC3(Cl)Cl)cc2)cc1` (centres undefined) gave SUMO Mot1 rescue 13, IMP-1 inh -3, DNA FID counter -1, SUMO HTRF inh 4, VIM-2 inh -1 and NALP1 yeast inh -1.
For O=C(CCSc1nnnn1-c1ccccc1)N1CCOCC1 the results were SUMO Mot1 rescue 688*, IMP-1 inh -7, DNA FID counter -6, SUMO HTRF inh 11, VIM-2 inh -2, NALP1 yeast inh 11 and Yeast Mot1 SUMO 1.
For Cc1ccc(CN2CCN(Cc3ccc4cccc(F)c4n3)CC2CCO)cc1 (centres undefined) the results were SUMO Mot1 rescue 102, IMP-1 inh 0, DNA FID counter -1, SUMO HTRF inh 5, VIM-2 inh -2 and NALP1 yeast inh -31.
CS(=O)(=O)c1ccc(Cl)c(NC(=O)c2ccc3ccccc3c2)c1 was read as SUMO Mot1 rescue active, IMP-1 inh -4, DNA FID counter -6, SUMO HTRF inh -4, VIM-2 inh -3, NALP1 yeast inh 42 and Yeast Mot1 SUMO 0.
CCCCc1c(O)nc(SCC(=O)N2CCOCC2)n(-c2ccccc2C)c1=O was read as IMP-1 inh -1, DNA FID counter -10, SUMO HTRF inh 0, VIM-2 inh -3 and NALP1 yeast inh 0.
For Cc1c(OCC(=O)NCC2CCC(C(=O)NCCCO)CC2)ccc2c(-c3ccccc3)cc(=O)oc12 (centres undefined) the results were SUMO Mot1 rescue -12, IMP-1 inh -1, DNA FID counter -56, SUMO HTRF inh 19, VIM-2 inh 0 and NALP1 yeast inh 16.
CC1(C)NC(=O)N(CC(=O)Nc2ccc(-n3cnnn3)cc2)C1=O was read as SUMO Mot1 rescue 19.
`CCOCCCNC(=O)C(c1ccc(OC)cc1)N(Cc1cccs1)C(=O)c1ccccn1` (centres undefined) gave SUMO Mot1 rescue 522*, IMP-1 inh -3, DNA FID counter -40, SUMO HTRF inh 4, VIM-2 inh -5, NALP1 yeast inh 0 and Yeast Mot1 SUMO -1.
`COc1ccccc1NC(=O)c1ccc(-n2ccnc2)c([N+](=O)[O-])c1` gave SUMO Mot1 rescue 513*, IMP-1 inh 0, DNA FID counter -5, SUMO HTRF inh 11, VIM-2 inh 2, NALP1 yeast inh 26 and Yeast Mot1 SUMO 0.
`Fc1cc(F)cc(NC(=S)Nc2ccccc2N2CCOCC2)c1` gave SUMO Mot1 rescue 6, IMP-1 inh -1, DNA FID counter -7, SUMO HTRF inh -7, VIM-2 inh -2 and NALP1 yeast inh -7.
Cc1cccc(NC(=S)N2CCN(c3ccccc3F)CC2)c1C was read as SUMO Mot1 rescue 32, IMP-1 inh -2, DNA FID counter -16, SUMO HTRF inh -6, VIM-2 inh -1 and NALP1 yeast inh -13.
For CN(CCOc1ccc(-c2ccn(S(=O)(=O)c3cccc4ccccc34)n2)cc1)c1ccccn1 the results were SUMO Mot1 rescue 643*, IMP-1 inh -3, DNA FID counter 4, SUMO HTRF inh 1, VIM-2 inh -3, NALP1 yeast inh 32 and Yeast Mot1 SUMO 0.
`COc1ccc(NC(=O)CSc2nc3ccncc3[nH]2)c(OC)c1` gave SUMO Mot1 rescue -20, IMP-1 inh -3, DNA FID counter -4, SUMO HTRF inh 16, VIM-2 inh 0 and NALP1 yeast inh 0.
`COc1cc(OC)c(NC(=O)CNC(=O)Cn2ccc3ccccc3c2=O)cc1Cl` gave SUMO Mot1 rescue 80, IMP-1 inh -1, DNA FID counter -10, SUMO HTRF inh 15, VIM-2 inh -1 and NALP1 yeast inh -68.
For CNn1cnc2ccsc2c1=O the results were SUMO Mot1 rescue 9, IMP-1 inh -3, DNA FID counter 8, SUMO HTRF inh -7, VIM-2 inh -1 and NALP1 yeast inh -2.

Screens from PubChem BioAssay.
